Test [1] deals with Mus musculus. As to the kind of experiment: In Vivo effect for the hypolipidemic activity on Hepatic lipoprotein lipase in CF1 mice after 16 days administered orally at a dose of 40 mg/kg. It counts as functional. To be noted: route oral. The method in brief: (§1)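 CF1 male mice are dosed orally at 10–60 mg/kg per day for 16 days, with 1% CMC as the control vehicle. Liver is homogenized at 10% in 0.25 M sucrose + 0.001 M EDTA, pH 7.2. Enzymes are assayed by literature methods, with Lowry protein. Activity is given as % of control (X ± SD, N = 6), with p from Student's t test.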

Test [2] deals with Mus musculus. As to the kind of experiment: Compound was evaluated for the hypolipidemic activity in CF1 male mice at a dose of 10 mg/kg orally for Serum cholesterol at 9th day. Format: functional. The settings on record: route oral. In short, it runs like this: (§2)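 CF1 male mice received the agent orally in 1% CMC at 10–60 mg/kg per day. Tail-vein blood was taken on days 9 and 16. Serum cholesterol was measured by modified Liebermann–Burchard on duplicate 25-µL samples, and serum triglyceride on day 16 in duplicate 50-µL samples. Values are % of vehicle control, mean ± SD, N = 6; Student's t test.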

Test [3] deals with Mus musculus. The test can be described thus: Compound was evaluated for the hypolipidemic activity in CF1 male mice at a dose of 20 mg/kg orally for Serum triglyceride at 16th day. It counts as functional. The settings on record: route oral. In short, it runs like this:
as §2

Test [4] relates to Rattus norvegicus. The test can be described thus: Compound was evaluated for the hypolipidemic activity in Sprague-Dawley rats at a dose of 20 mg/kg orally for Serum cholesterol at 9th day. Format: functional. The settings on record: route oral. The method in brief:
(§3)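 Sprague–Dawley male rats (~350 g) received 20 mg/kg per day orally, with 1% CMC as the vehicle control; N = 6. Tail-vein blood was taken between 8:00 and 9:30 a.m. on days 9 and 16 and spun for 3 min to obtain serum. Cholesterol was measured by a modified Liebermann–Burchard reaction and triglyceride by kit. Values are % control ± SD; significance by Student's t test.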

Test [5] relates to Mus musculus. The test can be described thus: In Vivo effect for the hypolipidemic activity on Acetyl-CoA carboxylase in CF1 mice after 16 days administered orally at a dose of 10 mg/kg. It counts as functional. The settings on record: route oral. In short, it runs like this:
as §1

For test [6], the target named is T1, 3-hydroxy-3-methylglutaryl-coenzyme A reductase (Mus musculus) (UniProt Q01237).
T1 sequence (whole entry): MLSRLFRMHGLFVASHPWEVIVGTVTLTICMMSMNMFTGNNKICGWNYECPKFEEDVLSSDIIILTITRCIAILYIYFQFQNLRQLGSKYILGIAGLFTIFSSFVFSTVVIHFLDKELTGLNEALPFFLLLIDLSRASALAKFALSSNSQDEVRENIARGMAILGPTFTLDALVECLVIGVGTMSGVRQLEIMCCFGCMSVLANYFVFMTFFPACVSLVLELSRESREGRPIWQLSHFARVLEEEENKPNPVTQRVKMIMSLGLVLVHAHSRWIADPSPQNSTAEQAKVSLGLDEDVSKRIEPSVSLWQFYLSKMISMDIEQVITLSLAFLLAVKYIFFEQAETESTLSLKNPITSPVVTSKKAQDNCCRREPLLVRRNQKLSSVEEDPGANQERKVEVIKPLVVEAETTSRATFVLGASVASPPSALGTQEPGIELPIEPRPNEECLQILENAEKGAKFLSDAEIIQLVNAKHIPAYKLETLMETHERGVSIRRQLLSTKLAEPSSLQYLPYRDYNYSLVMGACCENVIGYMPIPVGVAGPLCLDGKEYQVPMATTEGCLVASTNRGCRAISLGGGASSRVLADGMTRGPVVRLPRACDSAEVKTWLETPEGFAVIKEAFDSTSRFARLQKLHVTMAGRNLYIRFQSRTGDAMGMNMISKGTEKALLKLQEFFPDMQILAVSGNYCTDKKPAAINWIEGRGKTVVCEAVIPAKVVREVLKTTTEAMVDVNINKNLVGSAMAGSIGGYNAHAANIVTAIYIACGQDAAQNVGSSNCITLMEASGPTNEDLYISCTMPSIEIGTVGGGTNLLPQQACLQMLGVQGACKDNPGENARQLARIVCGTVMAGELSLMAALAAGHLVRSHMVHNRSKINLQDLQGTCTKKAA
The test can be described thus: In Vivo effect for the hypolipidemic activity on HMG-CoA reductase in CF1 mice after 16 days of oral administration at a dose of 40 mg/kg. Format: organism-based. Also noted: dose 40 mg/kg. The method in brief:
as §1

The subject of test [7] is Mus musculus. The test can be described thus: Compound was evaluated for the hypolipidemic activity in CF1 male mice at a dose of 60 mg/kg orally for Serum triglyceride at 16th day. The settings on record: route oral. Format: functional. In short, it runs like this: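 CF1 male mice dosed orally at 10–60 mg/kg per day, with 1% CMC as the vehicle control; N = 6 per group. Serum cholesterol was read on days 9 and 16 and serum triglyceride on day 16. Liver lipids were extracted on day 16 and assayed for cholesterol, triglyceride, neutral lipid, phospholipid and protein. Values are given as % of control ± SD.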

Test [8] relates to Rattus norvegicus. The test can be described thus: Compound was evaluated for the hypolipidemic activity in Sprague-Dawley rats at a dose of 20 mg/kg orally for Serum triglyceride at 9th day. The settings on record: route oral. It counts as functional. In short, it runs like this: as §3
The species entered for test [9] is Mus musculus. As to the kind of experiment: In Vitro evaluation for the CF1 liver enzyme activity on phosphatidate phosphohydrolase at concentration 50 uM. In short, it runs like this:
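Mouse liver enzymes assayed in vitro on 10% homogenates of CF1 male mouse liver, with test drug added at 50–200 μM. Each enzyme follows a published procedure. Protein is measured by Lowry. Activity is given as % of untreated control (X ± SD, N = 6).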

Test [10] concerns Rattus norvegicus. The test can be described thus: Compound was evaluated for the hypolipidemic activity at 20 mg/kg per day orally for 14 days on cholesterol content in rat LDL. Format: functional. The settings on record: route oral. In short, it runs like this: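 Male Sprague–Dawley rats (~300 g) were dosed orally each day. Blood was drawn from the abdominal vein. Lipoprotein fractions (chylomicron, VLDL, LDL, HDL) were separated by the Hatch–Lees and Havel methods. Each fraction was assayed for cholesterol, triglyceride (enzymatic kit), neutral lipids, phospholipids and Lowry protein. Values are % of 1% CMC vehicle control, N = 6.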

The test system of test [11] is Mus musculus. As to the kind of experiment: In Vivo effect for the hypolipidemic activity on Hepatic lipoprotein lipase in CF1 mice after 16 days administered orally at a dose of 60 mg/kg. To be noted: route oral. It counts as functional. In short, it runs like this: as §1
Test [12] relates to Rattus norvegicus. As to the kind of experiment: Compound was evaluated for the hypolipidemic activity at 20 mg/kg per day orally for 14 days on neutral lipid content in rat liver. It counts as functional. The settings on record: route oral. The method in brief:
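Male Sprague–Dawley rats were dosed orally for 14 days. Liver, small intestine and a 24-h fecal collection were lipid-extracted. Extracts were assayed for cholesterol (modified Liebermann–Burchard), triglyceride (enzymatic kit), neutral lipids, phospholipids and protein. Values are % of 1% CMC vehicle control, mean ± SD, N = 6.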

Consider `COc1ccc(C2C(=O)c3ccccc3C2=O)cc1` [ANISINDIONE], for which the Control was 89% in the test with Mus musculus [1]; 82% in the test on Mus musculus [2]; 48% in the test with Mus musculus [3]; 74% with Rattus norvegicus [4]; 89% with Mus musculus [5]; 114% in [6]. For the same molecule, the Control came to 67% in the test on Mus musculus [7]; 73% in the test with Rattus norvegicus [8]; 36% in the test filed under Mus musculus [9]; 18% in the test on Rattus norvegicus [10]; 89% with Mus musculus [11]; 84% in the test with Rattus norvegicus [12].
